ChEMBL document CHEMBL2375346, “Lanostane triterpenoids from the mushroom Naematoloma fasciculare” (J Nat Prod, 2013)
Active and inactive are the calls of the source. The rule behind the calls is not given here.

How the values were obtained:
BV-2 [1] = test: Cytotoxicity against mouse BV2 cells assessed as cell viability by MTT assay; assay type: cell-based
Summary of the method: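 Viability of BV-2 microglia was measured by MTT assay in parallel with the LPS-stimulated NO experiment: 3 × 10^4 cells/well, 30 min compound pretreatment, then 100 ng/mL LPS for 24 h.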

BV-2 [2] = test: Antiinflammatory activity in mouse BV2 cells assessed as inhibition of LPS-induced nitrite production incubated for 30 mins prior to LPS challenge measured after 24 hrs by Griess assay; assay type: functional, cell-based
Summary of the method: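 BV-2 murine microglia seeded at 3 × 10^4 cells/well, grown 24 h, then pretreated with compound for 30 min before 100 ng/mL LPS stimulation for a further 24 h. Nitrite in the medium was read by Griess reaction (1% sulfanilamide, 0.1% N-1-naphthylethylenediamine dihydrochloride in 5% phosphoric acid), with absorbance at 540 nm after 10 min against a sodium nitrite standard. L-NMMA was the positive control. IC50 reported.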

SK-MEL-2 = test: Cytotoxicity against human SK-MEL-2 cells assessed as growth inhibition by SRB assay; assay type: functional, cell-based
Summary of the method: (§1)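 Human cancer lines supplied by NCI. Cytotoxicity was measured by sulforhodamine B (SRB) assay at KRICT, with doxorubicin as positive control. IC50 reported.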

HCT-15 = test: Cytotoxicity against human HCT15 cells assessed as growth inhibition by SRB assay; assay type: functional, cell-based; summary of the method: as §1
A549 = test: Cytotoxicity against human A549 cells assessed as growth inhibition by SRB assay; assay type: functional, cell-based; summary of the method: as §1
SK-OV-3 = test: Cytotoxicity against human SKOV3 cells assessed as growth inhibition by SRB assay; assay type: functional, cell-based; summary of the method: as §1

Row | Compound | Activity (BV-2 [1]) | Activity (BV-2 [2]) | IC50 (SK-MEL-2) [µM] | IC50 (HCT-15) [µM] | IC50 (A549) [µM] | IC50 (SK-OV-3) [µM] | IC50 (BV-2 [2]) [µM]
1 | CC(C)(O)[C@H](O)CC[C@@H](CO)[C@H]1CC[C@@]2(C)C3=C(C[C@H](O)[C@]12C)[C@@]1(C)C[C@@H](O)[C@H](OC(=O)C[C@@](C)(O)CC(=O)O)C(C)(C)[C@@H]1CC3 | Non-toxic | inactive | > 30 | > 30 | > 30 | > 30 | 
2 | CC(C)(O)[C@H](O)CC[C@@H](CO)[C@H]1CC[C@@]2(C)C3=C(C[C@H](O)[C@]12C)[C@@]1(C)C[C@@H](OC(=O)C[C@@](C)(O)CC(=O)O)[C@H](O)C(C)(C)[C@@H]1CC3 | Non-toxic | inactive | 25.2 | 28 | 25.5 | 16.2 | 
3 | COC(=O)CNC(=O)CC(C)(O)CC(=O)O[C@@H]1C[C@]2(C)C3=C(CC[C@H]2C(C)(C)[C@H]1O)[C@]1(C)CC[C@H]([C@H](CO)CC[C@@H](O)C(C)(C)O)[C@@]1(C)[C@@H](O)C3 (some centres not stated) | Toxic | inactive | 5.73 | > 30 | > 30 | > 30 | 
4 | C[C@H](CC[C@@H](O)C(C)(C)O)[C@H]1CC[C@@]2(C)C3=C(C[C@H](O)[C@]12C)[C@@]1(C)C[C@@H](OC(=O)CC(C)(O)CC(=O)O)[C@H](O)C(C)(C)[C@@H]1CC3 (some centres not stated) | Non-toxic |  | 16.6 | 28.5 | 27.2 | 22.2 | 93.1
5 | CC(C)(O)[C@H](O)CC[C@@H](CO)[C@H]1CC[C@@]2(C)C3=C(C[C@H](O)[C@]12C)[C@@]1(C)C[C@@H](O)[C@H](O)C(C)(C)[C@@H]1CC3 | Toxic | inactive | 2.29 | 3.06 | 2.37 | 2.82 | 
6 | COC(=O)CNC(=O)CC(C)(O)CC(=O)O[C@H]1[C@H](O)C[C@]2(C)C3=C(CC[C@H]2C1(C)C)[C@]1(C)CC[C@H]([C@H](C)CC[C@@H](O)C(C)(C)O)[C@@]1(C)[C@@H](O)C3 (some centres not stated) | Toxic | inactive | 8.6 | > 30 | > 30 | > 30 | 
7 | CC(C)(O)[C@H](O)CC[C@@H](CO)[C@H]1CC[C@@]2(C)C3=CC[C@H]4C(C)(C)[C@@H](O)[C@H](O)C[C@]4(C)C3=C[C@H](O)[C@]12C | Toxic | inactive | 4.54 | 7.71 | 4.47 | 3.29 | 
8 | CC(C)(O)[C@H](O)CC[C@@H](CO)[C@H]1CC[C@@]2(C)C3=C(CC(=O)[C@]12C)[C@@]1(C)C[C@@H](O)[C@H](O)C(C)(C)[C@@H]1CC3 | Toxic | inactive | > 30 | > 30 | > 30 | 7.98 | 
9 | C[C@H](CC[C@@H](O)C(C)(C)O)[C@H]1CC[C@@]2(C)C3=C(C[C@H](O)[C@]12C)[C@@]1(C)C[C@@H](O)[C@H](OC(=O)C[C@@](C)(O)CC(=O)O)C(C)(C)[C@@H]1CC3 |  | inactive | > 30 | > 30 | > 30 | > 30 | 
10 | CC(C)(O)[C@H](O)CC[C@@H](CO)[C@H]1CC[C@]2(C)[C@]1(C)[C@@H](O)C=C1[C@]23O[C@H]3C[C@H]2C(C)(C)[C@@H](O)[C@H](O)C[C@]12C | Non-toxic | inactive | 8.26 | 8.53 | 6.59 | 7.08 | 
11 | COc1cccc2c1C(=O)c1c(O)c3c(c(O)c1C2=O)C[C@@](O)(C(=O)CO)C[C@@H]3O[C@H]1C[C@H](N)[C@H](O)[C@H](C)O1 [DOXORUBICIN] |  |  | 0.01 | 0.13 | 0.02 | 0.01 | 
12 | CC(C)(O)[C@H](O)CC[C@@H](CO)[C@H]1CC[C@@]2(C)C3=C(C[C@H](O)[C@]12C)[C@@]1(C)C[C@@H](O)[C@H](O)C(C)(C)[C@@H]1CC3=O | Non-toxic |  | 4.77 | 8.5 | 3.99 | 7.36 | 49.9
13 | C[C@H](CC[C@@H](O)C(C)(C)O)[C@H]1CC[C@@]2(C)C3=C(CC(=O)[C@]12C)[C@@]1(C)C[C@@H](O)[C@H](O)C(C)(C)[C@@H]1CC3 | Non-toxic | inactive | > 30 | > 30 | > 30 | 9.86 | 
14 | COC(=O)CNC(=O)CC(C)(O)CC(=O)O[C@H]1[C@H](O)C[C@]2(C)C3=C(CC[C@H]2C1(C)C)[C@]1(C)CC[C@H]([C@H](CO)CC[C@@H](O)C(C)(C)O)[C@@]1(C)[C@@H](O)C3 (some centres not stated) |  | inactive | 9.06 | > 30 | > 30 | > 30 | 
15 | C[C@H](CC[C@@H](O)C(C)(C)O)[C@H]1CC[C@@]2(C)C3=C(C[C@H](O)[C@]12C)[C@@]1(C)C[C@@H](O)[C@H](O)C(C)(C)[C@@H]1CC3 | Toxic | inactive | 5.17 | 8.22 | 7.85 | 8.53 | 
16 | COC(=O)CNC(=O)CC(C)(O)CC(=O)O[C@@H]1C[C@]2(C)C3=C(CC[C@H]2C(C)(C)[C@H]1O)[C@]1(C)CC[C@H]([C@H](C)CC[C@@H](O)C(C)(C)O)[C@@]1(C)[C@@H](O)C3 (some centres not stated) | Toxic | inactive | 9.16 | > 30 | > 30 | > 30 | 
